In brackets after ≈: the same amount, converted by molar mass. Activity calls are given as the source filed them. No cut-off for these calls is given here.
Legend:
Trichoderma viride [1] = experiment: Antifungal activity against Trichoderma viride MTCC 1107 assessed as zone of inhibition at 40 uM after 48 hrs by disc diffusion method; assay type: functional; conditions: MTCC 1107, 48 h, read-out: IZ
How it was run: (§1)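 Spores from 4-day potato dextrose agar cultures, suspended in sterile water at 1.5 × 10⁵ CFU/mL. 0.2 mL was spread on potato dextrose agar. 5 mm filter-paper discs soaked with test compound were laid on the lawn. Incubation was 48 h at 28 °C, then the inhibition zone was measured in mm. Fluconazole was the positive control and acetone the negative control.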

Aspergillus niger [2] = experiment: Antifungal activity against Aspergillus niger MTCC 1108 assessed as zone of inhibition at 20 uM after 48 hrs by disc diffusion method; assay type: functional; how it was run: as §1
Bacillus cereus [3] = experiment: Antimicrobial activity against Bacillus cereus MTCC 7350 assessed as diameter of inhibition zone at 40 uM after 24 hrs by Kirby -Baur disc diffusion method; assay type: functional
How it was run: (§2)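 Kirby-Bauer disc diffusion was used. Acetone stocks (160 µM) were serially doubled down to 80, 40 and 20 µM. 4 µL of each went onto 5 mm sterile paper discs, which were dried 30 min at 50 °C. Inoculum was 1.5 × 10⁸ CFU/mL diluted to 3 × 10² CFU/mL, and 50 µL was spread on Mueller-Hinton agar. After 24 h at 37 °C the inhibition-zone diameter was measured. Ciprofloxacin served as positive control.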

HeLa = experiment: Cytotoxicity against human HeLa cells after 24 hrs by MTT assay; assay type: functional, cell-based
How it was run: (§3)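 The MTT assay seeded 5 × 10⁴ cells per well and grew them 24 h in RPMI 1640 with compound at 2.5–200 µM. Medium without cells was the blank and adriamycin the positive control. MTT was added for 4 h at 37 °C, formazan was solubilised, and absorbance was read at 570 nm. IC50 is the concentration that cuts viability 50% against untreated cells.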

Bacillus cereus [4] = experiment: Antimicrobial activity against Bacillus cereus MTCC 7350 after 24 hrs by broth micro serial dilution method; assay type: functional; conditions: MTCC 7350, 24 h
How it was run: (§4)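 This was broth microdilution in autoclaved Mueller-Hinton broth. 150 µL of compound per well was serially diluted […], and 50 µL of test organism was added. Plates were incubated 24 h at 37 °C and optical density was read.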

Curvularia lunata [5] = experiment: Antifungal activity against Curvularia lunata MTCC 581 after 48 hrs; assay type: functional; conditions: MTCC 581, 48 h
Aspergillus niger [6] = experiment: Antifungal activity against Aspergillus niger MTCC 1108 after 48 hrs; assay type: functional; conditions: MTCC 1108, 48 h
Aspergillus flavus [7] = experiment: Antifungal activity against Aspergillus flavus MTCC 1021 assessed as zone of inhibition at 40 uM after 48 hrs by disc diffusion method; assay type: functional; conditions: MTCC 1021, 48 h, read-out: IZ; how it was run: as §1
HCT-116 = experiment: Cytotoxicity against human HCT116 cells after 24 hrs by MTT assay; assay type: functional, cell-based; how it was run: as §3
Escherichia coli [8] = experiment: Antimicrobial activity against Escherichia coli ATCC 35218 assessed as diameter of inhibition zone at 80 uM after 24 hrs by Kirby -Baur disc diffusion method; assay type: functional; how it was run: as §2
Staphylococcus aureus [9] = experiment: Antimicrobial activity against Staphylococcus aureus ATCC 11632 assessed as diameter of inhibition zone at 80 uM after 24 hrs by Kirby -Baur disc diffusion method; assay type: functional; conditions: ATCC 11632, 24 h, read-out: DIZ; how it was run: as §2
Trichoderma viride [10] = experiment: Antifungal activity against Trichoderma viride MTCC 1107 after 48 hrs; assay type: functional; conditions: MTCC 1107, 48 h
QG-56 = experiment: Cytotoxicity against human QG56 cells after 24 hrs by MTT assay; assay type: functional, cell-based; how it was run: as §3
Curvularia lunata [11] = experiment: Antifungal activity against Curvularia lunata MTCC 581 assessed as zone of inhibition at 40 uM after 48 hrs by disc diffusion method; assay type: functional; conditions: MTCC 581, 48 h, read-out: IZ; how it was run: as §1
Aspergillus flavus [12] = experiment: Antifungal activity against Aspergillus flavus MTCC 1021 after 48 hrs; assay type: functional; conditions: MTCC 1021, 48 h
Trichoderma viride [13] = experiment: Antifungal activity against Trichoderma viride MTCC 1107 assessed as zone of inhibition at 20 uM after 48 hrs by disc diffusion method; assay type: functional; conditions: MTCC 1107, 48 h, read-out: IZ; how it was run: as §1
Curvularia lunata [14] = experiment: Antifungal activity against Curvularia lunata MTCC 581 assessed as zone of inhibition at 20 uM after 48 hrs by disc diffusion method; assay type: functional; conditions: MTCC 581, 48 h, read-out: IZ; how it was run: as §1
Escherichia coli [15] = experiment: Antimicrobial activity against Escherichia coli ATCC 35218 after 24 hrs by broth micro serial dilution method; assay type: functional; conditions: ATCC 35218, 24 h; how it was run: as §4
Aspergillus niger [16] = experiment: Antifungal activity against Aspergillus niger MTCC 1108 assessed as zone of inhibition at 80 uM after 48 hrs by disc diffusion method; assay type: functional; conditions: MTCC 1108, 48 h, read-out: IZ; how it was run: as §1
Trichoderma viride [17] = experiment: Antifungal activity against Trichoderma viride MTCC 1107 assessed as zone of inhibition at 80 uM after 48 hrs by disc diffusion method; assay type: functional; conditions: MTCC 1107, 48 h, read-out: IZ; how it was run: as §1
Pseudomonas aeruginosa [18] = experiment: Antimicrobial activity against Pseudomonas aeruginosa ATCC 15499 assessed as diameter of inhibition zone at 80 uM after 24 hrs by Kirby -Baur disc diffusion method; assay type: functional; how it was run: as §2
Salmonella typhi [19] = experiment: Antimicrobial activity against Salmonella typhi ATCC 23564 assessed as diameter of inhibition zone at 80 uM after 24 hrs by Kirby -Baur disc diffusion method; assay type: functional; conditions: Salmonella enterica subsp. enterica serovar Typhi
Mus musculus = experiment: Antiinflammatory activity in mouse assessed as inhibition of carrageenan-induced increase in paw volume at 200 mg/kg administered 1 hr prior to carrageenan challenge measured after 3 hrs relative to control; assay type: functional
How it was run: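 Mice were fasted 2 h and placed in groups of five. Controls received saline i.p. Phenylbutazone was given at 100 mg/kg i.p., curcumin at 200 mg/kg i.p., and derivatives at 200 mg/kg. After 1 h, 0.1 mL of 1% carrageenan in saline was injected subplantar into the right hind paw. Paw volume was followed by plethysmometer for 3 h, and % inhibition was calculated as (Vc − Vt)/Vc × 100.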

Curvularia lunata [20] = experiment: Antifungal activity against Curvularia lunata MTCC 581 assessed as zone of inhibition at 80 uM after 48 hrs by disc diffusion method; assay type: functional; conditions: MTCC 581, 48 h, read-out: IZ; how it was run: as §1
Aspergillus niger [21] = experiment: Antifungal activity against Aspergillus niger MTCC 1108 assessed as zone of inhibition at 40 uM after 48 hrs by disc diffusion method; assay type: functional; conditions: MTCC 1108, 48 h, read-out: IZ; how it was run: as §1
Aspergillus flavus [22] = experiment: Antifungal activity against Aspergillus flavus MTCC 1021 assessed as zone of inhibition at 80 uM after 48 hrs by disc diffusion method; assay type: functional; conditions: MTCC 1021, 48 h, read-out: IZ; how it was run: as §1
HepG2 = experiment: Cytotoxicity against human HepG2 cells after 24 hrs by MTT assay; assay type: functional, cell-based; how it was run: as §3
Staphylococcus aureus [23] = experiment: Antimicrobial activity against Staphylococcus aureus ATCC 11632 after 24 hrs by broth micro serial dilution method; assay type: functional; conditions: ATCC 11632, 24 h; how it was run: as §4
Bacillus cereus [24] = experiment: Antimicrobial activity against Bacillus cereus MTCC 7350 assessed as diameter of inhibition zone at 80 uM after 24 hrs by Kirby -Baur disc diffusion method; assay type: functional; conditions: MTCC 7350, 24 h, read-out: DIZ; how it was run: as §2
Staphylococcus aureus [25] = experiment: Antimicrobial activity against Staphylococcus aureus ATCC 11632 assessed as diameter of inhibition zone at 40 uM after 24 hrs by Kirby -Baur disc diffusion method; assay type: functional; how it was run: as §2
Staphylococcus aureus [26] = experiment: Antimicrobial activity against Staphylococcus aureus ATCC 11632 assessed as diameter of inhibition zone at 20 uM after 24 hrs by Kirby -Baur disc diffusion method; assay type: functional; how it was run: as §2
Salmonella typhi [27] = experiment: Antimicrobial activity against Salmonella typhi ATCC 23564 after 24 hrs by broth micro serial dilution method; assay type: functional; conditions: Salmonella enterica subsp. enterica serovar Typhi
Bacillus cereus [28] = experiment: Antimicrobial activity against Bacillus cereus MTCC 7350 assessed as diameter of inhibition zone at 20 uM after 24 hrs by Kirby -Baur disc diffusion method; assay type: functional; how it was run: as §2
Aspergillus flavus [29] = experiment: Antifungal activity against Aspergillus flavus MTCC 1021 assessed as zone of inhibition at 20 uM after 48 hrs by disc diffusion method; assay type: functional; conditions: MTCC 1021, 48 h, read-out: IZ; how it was run: as §1
Pseudomonas aeruginosa [30] = experiment: Antimicrobial activity against Pseudomonas aeruginosa ATCC 15499 after 24 hrs by broth micro serial dilution method; assay type: functional; conditions: ATCC 15499, 24 h; how it was run: as §4

SMILES: COc1cc(/C=C/C(=O)C(/N=N/c2ccc(S(=O)(=O)Nc3nc(C)cc(C)n3)cc2)=C(O)/C=C/c2ccc(O)c(OC)c2)ccc1O
- zone of inhibition at 40 µM (Trichoderma viride [1]): 19 mm
- zone of inhibition at 20 µM (Aspergillus niger [2]; MTCC 1108, 48 h, read-out: IZ): 9 mm
- diameter of the inhibition zone (DIZ) (Bacillus cereus [3]): inactive
- IC50 (HeLa): 50 µM
- MIC (Bacillus cereus [4]): > 80 µM
- MIC (Curvularia lunata [5]): 20 µM (≈ 13.2 µg/mL)
- MIC (Aspergillus niger [6]): 40 µM (≈ 26.3 µg/mL)
- zone of inhibition at 40 µM (Aspergillus flavus [7]): 13 mm
- IC50 (HCT-116): Not Active
- diameter of the inhibition zone (DIZ) (Escherichia coli [8]): inactive
- zone of inhibition at 80 µM (Staphylococcus aureus [9]): 10 mm
- MIC (Trichoderma viride [10]): 20 µM (≈ 13.2 µg/mL)
- IC50 (QG-56): 100 µM
- zone of inhibition at 40 µM (Curvularia lunata [11]): 19 mm
- MIC (Aspergillus flavus [12]): 40 µM (≈ 26.3 µg/mL)
- zone of inhibition at 20 µM (Trichoderma viride [13]): 18 mm
- zone of inhibition at 20 µM (Curvularia lunata [14]): 18 mm
- MIC (Escherichia coli [15]): > 80 µM
- zone of inhibition at 80 µM (Aspergillus niger [16]): 14 mm
- zone of inhibition at 80 µM (Trichoderma viride [17]): 22 mm
- diameter of the inhibition zone (DIZ) (Pseudomonas aeruginosa [18]): inactive
- diameter of the inhibition zone (DIZ) (Salmonella typhi [19]): inactive
- inhibition in vivo at 200 mg/kg (Mus musculus): 33.8%
- zone of inhibition at 80 µM (Curvularia lunata [20]): 22 mm
- zone of inhibition at 40 µM (Aspergillus niger [21]): 12 mm
- zone of inhibition at 80 µM (Aspergillus flavus [22]): 14 mm
- IC50 (HepG2): > 100 µM
- MIC (Staphylococcus aureus [23]): > 80 µM
- zone of inhibition at 80 µM (Bacillus cereus [24]): 11 mm
- diameter of the inhibition zone (DIZ) (Staphylococcus aureus [25]): inactive
- diameter of the inhibition zone (DIZ) (Staphylococcus aureus [26]): inactive
- MIC (Salmonella typhi [27]): inactive
- diameter of the inhibition zone (DIZ) (Bacillus cereus [28]): inactive
- zone of inhibition at 20 µM (Aspergillus flavus [29]): 11 mm
- MIC (Pseudomonas aeruginosa [30]): > 80 µM

SMILES: COc1ccc(NS(=O)(=O)c2ccc(/N=N/C(C(=O)/C=C/c3ccc(O)c(OC)c3)=C(O)\C=C\c3ccc(O)c(OC)c3)cc2)nn1
- zone of inhibition at 40 µM (Trichoderma viride [1]): 16 mm
- inhibition zone (IZ) (Aspergillus niger [2]): inactive
- diameter of the inhibition zone (DIZ) (Bacillus cereus [3]): inactive
- IC50 (HeLa): 100 µM
- MIC (Bacillus cereus [4]): > 80 µM
- MIC (Curvularia lunata [5]): 20 µM (≈ 13.2 µg/mL)
- MIC (Aspergillus niger [6]): > 80 µM
- zone of inhibition at 40 µM (Aspergillus flavus [7]): 12 mm
- IC50 (HCT-116): Not Active
- diameter of the inhibition zone (DIZ) (Escherichia coli [8]): inactive
- zone of inhibition at 80 µM (Staphylococcus aureus [9]): 11 mm
- MIC (Trichoderma viride [10]): 20 µM (≈ 13.2 µg/mL)
- IC50 (QG-56): > 100 µM
- zone of inhibition at 40 µM (Curvularia lunata [11]): 16 mm
- MIC (Aspergillus flavus [12]): 40 µM (≈ 26.4 µg/mL)
- zone of inhibition at 20 µM (Trichoderma viride [13]): 12 mm
- zone of inhibition at 20 µM (Curvularia lunata [14]): 12 mm
- MIC (Escherichia coli [15]): > 80 µM
- zone of inhibition at 80 µM (Aspergillus niger [16]): 12 mm
- zone of inhibition at 80 µM (Trichoderma viride [17]): 19 mm
- diameter of the inhibition zone (DIZ) (Pseudomonas aeruginosa [18]): inactive
- diameter of the inhibition zone (DIZ) (Salmonella typhi [19]): inactive
- inhibition in vivo at 200 mg/kg (Mus musculus): 29%
- zone of inhibition at 80 µM (Curvularia lunata [20]): 19 mm
- zone of inhibition at 40 µM (Aspergillus niger [21]): 9 mm
- zone of inhibition at 80 µM (Aspergillus flavus [22]): 15 mm
- IC50 (HepG2): > 100 µM
- MIC (Staphylococcus aureus [23]): > 80 µM
- zone of inhibition at 80 µM (Bacillus cereus [24]): 9 mm
- zone of inhibition at 40 µM (Staphylococcus aureus [25]; ATCC 11632, 24 h, read-out: DIZ): 9 mm
- diameter of the inhibition zone (DIZ) (Staphylococcus aureus [26]): inactive
- MIC (Salmonella typhi [27]): inactive
- diameter of the inhibition zone (DIZ) (Bacillus cereus [28]): inactive
- zone of inhibition at 20 µM (Aspergillus flavus [29]): 11 mm
- MIC (Pseudomonas aeruginosa [30]): > 80 µM
